Reference: ChEMBL document CHEMBL1123620, “Renin inhibitors. Statine-containing tetrapeptides with varied hydrophobic carboxy termini” (J Med Chem, 1987)

Key:
Renin [1] = target: T1, Renin (Homo sapiens, UniProt P00797); test: Inhibition of human plasma renin at 10e-9 M concentration; conditions: read-out: I50
T1 sequence (P00797 whole entry): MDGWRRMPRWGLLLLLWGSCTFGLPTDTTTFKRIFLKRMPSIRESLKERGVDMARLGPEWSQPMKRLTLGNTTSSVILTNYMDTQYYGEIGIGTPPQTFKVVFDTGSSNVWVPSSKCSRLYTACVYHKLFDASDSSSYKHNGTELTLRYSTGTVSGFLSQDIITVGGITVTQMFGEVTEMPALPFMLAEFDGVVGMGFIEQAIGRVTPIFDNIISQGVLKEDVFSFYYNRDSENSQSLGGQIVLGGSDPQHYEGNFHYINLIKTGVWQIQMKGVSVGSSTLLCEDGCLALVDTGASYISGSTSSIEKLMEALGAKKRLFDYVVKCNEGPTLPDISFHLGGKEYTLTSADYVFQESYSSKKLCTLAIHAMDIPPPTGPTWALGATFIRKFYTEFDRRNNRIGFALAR
Procedure, shortened: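 Human plasma renin acting on endogenous plasma angiotensinogen at pH 7.4 (phosphate), 37°C. Renin and substrate levels were not measured. 8-Hydroxyquinoline or phenylmethanesulfonyl fluoride served as angiotensinase inhibitor. Angiotensin I was measured by radioimmunoassay. I50 values were generally reproducible within ±30%.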

Renin [2] = target: T1, Renin; test: Inhibition of purified human kidney renin, fluorometric assay using a synthetic tetradecapeptide renin substrate at 10e-9 M concentration
Procedure, shortened: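 Purified human kidney renin with synthetic tetradecapeptide substrate, read fluorometrically for peptidal amino termini, at 37°C in 0.10 M citrate phosphate, pH 7.20. Ki from linear I/V vs. [I] plots, assuming competitive inhibition. Estimated error ±20%.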

Renin [3] = target: T1, Renin; test: Inhibition of purified human kidney renin, radioimmunoassay using a synthetic tetradecapeptide renin substrate at 10e-9 M concentration
Renin [4] = target: T1, Renin; test: Inhibition of purified human kidney renin, radioimmunoassay using the natural substrate partially pure angiotensinogen at 10e-9 M concentration
Procedure, shortened: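 Purified human kidney renin (0.02 ng) with 500 ng partially purified human angiotensinogen (0.08 μM, about 1% pure), 60 min at 37°C in 0.1 M citrate phosphate, pH 7.20. Inhibitor added in 10% methanol or DMF. Quenched by boiling for 1 min.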

Renin (Sus scrofa) = test: Inhibition of hog kidney renin at 10e-9 M concentration; conditions: read-out: I50

IC50 (Renin [1]) [nM] | Ki (Renin [2]) [nM] | Ki (Renin [3]) [nM] | Ki (Renin [4]) [nM] | IC50 (Renin (Sus scrofa)) [nM] | Compound
178 | 67 | 36 | 220 | 480 | CC(C)CC(NC(=O)[C@H](Cc1c[nH]cn1)NC(=O)[C@H](Cc1ccccc1)NC(=O)OC(C)(C)C)C(O)CC(=O)N[C@@H](CC(C)C)C(=O)NC(C)C(O)c1ccccc1 (stereo not given in full)
127 | 0.064 | 0.04 | 97 | 280 | CC(C)CC(NC(=O)[C@H](Cc1c[nH]cn1)NC(=O)[C@H](Cc1ccccc1)NC(=O)OC(C)(C)C)C(O)CC(=O)N[C@@H](CC(C)C)C(=O)NC1CCN(Cc2ccccc2)CC1 (stereo not given in full)
49 | 19 | 6 | 100 | 14 | CC(C)CC(NC(=O)[C@H](Cc1cnc[nH]1)NC(=O)[C@H](Cc1ccccc1)NC(=O)OC(C)(C)C)C(O)CC(=O)N[C@@H](CC(C)C)C(=O)NC(C)c1ccccc1 (single isomer, unassigned; (+))
569 | 120 | 520 | 320 | 5.8 | C=C1c2ccccc2CC(NC(=O)[C@H](CC(C)C)NC(=O)CC(O)C(CC(C)C)NC(=O)[C@H](Cc2c[nH]cn2)NC(=O)[C@H](Cc2ccccc2)NC(=O)OC(C)(C)C)c2ccccc21 (stereo not given in full)
